Ends that are not written are not given here. * marks the point of attachment. Dodecyl = CCCCCCCCCCCC*; Octyl = CCCCCCCC*
Assays:
Shewanella [1] = assay: MIC by two-fold serial dilution; type: cell-based; conditions: for MIC: two-fold serial dilution, at least three repeats
Pseudomonas [2] = assay: MIC by two-fold serial dilution; type: cell-based; conditions: for MIC: two-fold serial dilution, at least three repeats
[3] = Self-assembly morphology by TEM; type: physicochemical; conditions: aqueous solution, 1 mM
[4] = Circular dichroism secondary structure; type: physicochemical; conditions: aqueous solution, 190–270 nm
Summary of the method: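 The test compound was dissolved in sterile PBS and in 2.5 % SDS buffer (a membrane-mimetic hydrophobic environment), then filtered through 0.22 µm. Spectra were scanned at 190-270 nm with 1 nm bandwidth and 0.5 s interval in a 0.1 cm cuvette. Ellipticity (mdeg) was converted to molar residue ellipticity using residue number, peptide concentration and path length.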

Shewanella [5] = assay: Cell membrane permeability, PI/FDA flow cytometry; type: cell-based; conditions: peptide at MIC, 37℃, 1 h; for bacteria distributed in Q1 and Q2 regions (disturbed membranes): Shewanella, sum of Q1 and Q2
Shewanella [6] = assay: Cell wall permeability; type: cell-based; conditions: peptide at MIC, 37℃, 4 h
Summary of the method: (§1)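 Bacteria from a national culture collection were incubated with the test compound at the MIC (the control received an equal volume of sterile water) at 37°C for 4 h. Samples were centrifuged at 4°C and 5000 x g for 10 min, and alkaline phosphatase (AKP) was measured in the supernatant. Each experiment was done at least three times, reported as mean ± SD.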

Pseudomonas [7] = assay: Ultrastructural observation of treated bacteria; type: cell-based; conditions: cells treated with peptide
Pseudomonas [8] = assay: Cell membrane permeability, PI/FDA flow cytometry; type: cell-based; conditions: peptide at MIC, 37℃, 1 h, sum of Q1 and Q2
Pseudomonas [9] = assay: Cell wall permeability; type: cell-based; conditions: peptide at MIC, 37℃, 4 h
Summary of the method: as §1

Row | Substance | MIC (Shewanella [1]) [µM] | MIC (Pseudomonas [2]) [µM] | antibacterial activity (in words) (Shewanella [1]; bacterial survival rate, S.2) | self-assembly morphology [3] | antibacterial activity (in words) (Pseudomonas [2]; bacterial survival rate, S.2) | secondary structure [4] | bacteria in Q1 region (PI-positive, FDA-negative) (Shewanella [5]; Shewanella (Fig. 4D), flow cytometry) [%] | bacteria distributed in Q1 and Q2 regions (disturbed membranes) (Shewanella [5]) [%] | cell wall permeability (AKP leakage) (Shewanella [6]) | morphological changes of bacterial cells (TEM) (Pseudomonas [7]) | bacteria distributed in Q1 and Q2 regions (disturbed membranes) (Pseudomonas [8]) [%] | cell wall permeability (AKP leakage) (Pseudomonas [9])
1 | AKATKAAKALLKLWLL [AL-16] | 128 | 16 |  |  |  |  |  |  |  |  |  | 
2 | APATPAAPALLPLWLL [AP-16] |  |  | no significant antibacterial activity | did not exhibit an evident self-assembly morphology | no significant antibacterial activity | randomly curled structure |  |  |  |  |  | 
3 | C8-AL-16: AL-16 with alkyl chain (C8) attached to the N-terminus (Octyl-AKATKAAKALLKLWLL) | 4 | 4 |  | nanospheres in the form of micelles |  | β-folded structure | 38.80 | > 98 | significantly enhanced | disrupted by lysis, and the contents leaked, resulting in serious damage | > 98 | significantly enhanced
4 | C12-AL-16: AL-16 with alkyl chain (C12) attached to the N-terminus (Dodecyl-AKATKAAKALLKLWLL) | 4 | 4 |  | nanospheres in the form of micelles |  | α-helix |  | > 98 |  | bacterial contents were lost; however, the basic membrane structure was maintained | > 98 | 

— PMC10884804 (Food Chemistry: X, 2024)
